Data taken from ChEMBL document CHEMBL4422635, “Structure-Based Discovery of a Subtype-Selective Inhibitor Targeting a Transient Receptor Potential Vanilloid Channel” (J Med Chem, 2019).
Numbering of substitutions follows the chain as printed. Activity calls are given as the source filed them. No cut-off for these calls is given here.

How the values were obtained:
[1] = target: T1, Transient receptor potential cation channel subfamily V member 2 (Mus musculus) (UniProt Q9WTR1); assay: Antagonist activity at mouse TRPV2 expressed in HEK293T cells assessed as inhibition of 2-APB evoked currents at -60 mV holding potential by whole-cell patch clamp assay; format: cell-based
T1 sequence (whole entry): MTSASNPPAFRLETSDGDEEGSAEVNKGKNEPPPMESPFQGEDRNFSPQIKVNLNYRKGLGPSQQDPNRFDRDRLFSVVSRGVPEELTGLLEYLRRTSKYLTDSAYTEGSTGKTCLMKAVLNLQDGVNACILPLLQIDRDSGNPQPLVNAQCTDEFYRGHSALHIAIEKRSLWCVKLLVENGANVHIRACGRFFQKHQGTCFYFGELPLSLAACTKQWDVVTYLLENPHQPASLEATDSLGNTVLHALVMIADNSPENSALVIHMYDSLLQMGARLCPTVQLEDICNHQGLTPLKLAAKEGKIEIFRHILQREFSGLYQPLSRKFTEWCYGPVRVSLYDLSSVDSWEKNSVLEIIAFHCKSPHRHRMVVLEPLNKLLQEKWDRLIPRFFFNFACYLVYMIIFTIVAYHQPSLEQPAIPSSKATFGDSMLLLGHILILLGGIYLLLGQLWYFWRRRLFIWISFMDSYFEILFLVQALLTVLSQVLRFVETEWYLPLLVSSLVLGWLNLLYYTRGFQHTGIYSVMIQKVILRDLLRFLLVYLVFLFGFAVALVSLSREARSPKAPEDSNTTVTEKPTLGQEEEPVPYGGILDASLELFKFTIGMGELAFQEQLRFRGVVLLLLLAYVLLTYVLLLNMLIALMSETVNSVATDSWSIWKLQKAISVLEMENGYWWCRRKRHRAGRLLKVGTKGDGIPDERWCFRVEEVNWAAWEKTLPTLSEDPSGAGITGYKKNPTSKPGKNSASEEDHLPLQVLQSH
Summary of the method: (§1)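 Whole-cell voltage clamp of transiently transfected HEK293T cells co-expressing GFP, recorded 36-96 h post-transfection. Hold -60 mV; pipettes 3-7 MΩ. Bath 165 mM NaCl, 10 mM HEPES pH 7.3; pipette 140 mM KCl, 10 mM HEPES pH 7.3. Room temperature (~25 °C). IC50 from Hill fits of I/I0, the current ratio after vs before inhibitor; mean ± SEM.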

[2] = system: T2, Transient receptor potential cation channel subfamily V member 2 (Mus musculus), Q9WTR1 [F467S]; assay: Antagonist activity at mouse TRPV2 F467S mutant expressed in HEK293T cells assessed as inhibition of 2-APB evoked currents at 0.3 to 3 uM by whole-cell patch clamp assay; format: cell-based; summary of the method: as §1
T2 sequence (whole entry): T1 sequence (whole entry) with F467S

[3] = system: Transient receptor potential cation channel subfamily V member 1 (Mus musculus), Q704Y3 [S513F]; assay: Antagonist activity at mouse TRPV1 S513F mutant expressed in HEK293T cells assessed as inhibition of 2-APB evoked currents at 0.3 to 10 uM at -60 mV holding potential by whole-cell patch clamp assay; format: cell-based; summary of the method: as §1
Sequence of Transient receptor potential cation channel subfamily V member 1 (Mus musculus), Q704Y3 [S513F] (Q704Y3 whole entry S513F): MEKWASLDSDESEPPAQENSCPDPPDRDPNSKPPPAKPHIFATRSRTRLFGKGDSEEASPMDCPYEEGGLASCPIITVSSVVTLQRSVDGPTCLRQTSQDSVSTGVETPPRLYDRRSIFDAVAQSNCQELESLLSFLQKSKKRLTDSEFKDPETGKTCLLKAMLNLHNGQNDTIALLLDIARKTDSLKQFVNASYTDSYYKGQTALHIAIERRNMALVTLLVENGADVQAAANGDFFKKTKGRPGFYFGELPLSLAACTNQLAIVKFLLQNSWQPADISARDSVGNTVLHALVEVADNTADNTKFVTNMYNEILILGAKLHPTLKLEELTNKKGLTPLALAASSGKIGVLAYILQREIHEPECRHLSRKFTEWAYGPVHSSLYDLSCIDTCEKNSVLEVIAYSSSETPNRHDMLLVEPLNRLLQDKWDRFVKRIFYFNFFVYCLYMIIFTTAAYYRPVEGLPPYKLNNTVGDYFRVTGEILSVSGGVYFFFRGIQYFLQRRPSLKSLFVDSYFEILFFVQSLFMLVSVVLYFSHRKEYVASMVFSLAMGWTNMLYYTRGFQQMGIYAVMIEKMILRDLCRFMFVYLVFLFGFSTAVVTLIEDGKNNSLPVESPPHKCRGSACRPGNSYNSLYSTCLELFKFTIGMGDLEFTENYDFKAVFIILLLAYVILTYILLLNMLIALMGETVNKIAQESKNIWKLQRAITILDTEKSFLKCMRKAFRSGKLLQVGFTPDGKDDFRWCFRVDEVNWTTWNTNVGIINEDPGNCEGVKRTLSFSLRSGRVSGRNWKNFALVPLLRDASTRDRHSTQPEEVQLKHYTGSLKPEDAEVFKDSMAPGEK

[4] = system: Transient receptor potential cation channel subfamily V member 1 (Mus musculus), Q704Y3 [T551L]; assay: Antagonist activity at mouse TRPV1 T551L mutant expressed in HEK293T cells assessed as inhibition of 2-APB evoked currents at > 1 uM at -60 mV holding potential by whole-cell patch clamp assay; format: cell-based; summary of the method: as §1
Sequence of Transient receptor potential cation channel subfamily V member 1 (Mus musculus), Q704Y3 [T551L] (Q704Y3 whole entry T551L): as the sequence (Q704Y3 whole entry S513F) above, with F513S, T551L counted along it

Mus musculus = assay: Antagonist activity at mouse TRPV2/LPAR1 expressed in LPA-stimulated HEK293T cells assessed as inhibition of 2-APB evoked currents at 10 uM dosed 3 mins after LPA stimulation by whole-cell patch clamp assay; summary of the method: as §1
[5] = system: T3, Transient receptor potential cation channel subfamily V member 2 (Mus musculus), Q9WTR1 [F467A]; assay: Antagonist activity at mouse TRPV2 F467A mutant expressed in HEK293T cells assessed as inhibition of 2-APB evoked currents at -60 mV holding potential by whole-cell patch clamp assay; format: cell-based; summary of the method: as §1
T3 sequence (whole entry): T1 sequence (whole entry) with F467A

inhibition [1]: Dose-dependent effect
inhibition [2]: inactive
inhibition [3]: inactive
inhibition [4]: Active
inhibition [5]: inactive
Structure (SMILES): CCCN(C)c1cc(C(F)(F)F)nc(SCCC(=O)NCc2ccco2)n1
inhibition (Mus musculus): Active
